Compound activity as filed in PubChem BioAssay.
5HT1a antag: blocks the human serotonin 5-HT1a receptor; CHO 5-HT1a Ga15 NFAT-bla reporter, antagonist mode; 0.68% of 62,000 active; inhibition, % at 10 µM; AID 612;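 active means inhibition above the mean of all tested compounds plus 3 SD, cut at about 43% in these data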;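 further: receptor stimulated by 5-CT agonist at 100 nM near EC80; beta-lactamase reporter measured by ratiometric fluorescence of a cleavable substrate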
S1P1 ag pot: agonists and agonism potentiators of human S1P1 receptor; 0.57% of 56,000 active; activation, % at 9.5 µM; P21453; S1P1 CRE-bla cells, forskolin, beta-lactamase FRET, potentiator mode; S1P1 agonist co-added at EC20, 2 nM; 100% = saturating reference agonist, 0% = basal;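 active means activation above a cutoff set at the mean activation of all tested compounds plus 3 SD, cut at about 54% in these data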;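 further: forskolin at 4 µM as EC80 and the EC20 agonist is SEW2871; 100% = SEW2871 at its EC100 plus forskolin at EC80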
HTR1E antagonist: antagonists of human 5-HT1E serotonin receptor | P28566 | CHO 5-HT1E Ga15 NFAT-bla reporter, FRET, antagonist | inhibition, % at 6 µM | 0.99% of 65,000 active;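 active means inhibition above a set limit, the mean inhibition across every tested compound plus 3 SD, cut at about 29% in these data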;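 further: signal is the 460 over 535 nm emission ratio of beta-lactamase substrate; 0% = agonist plus DMSO wells and 100% = wells without agonist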
HTR1A agonist: activates the human 5-HT1a serotonin receptor; P08908; CHO 5-HT1a Ga15 NFAT-bla reporter, FRET ratio; 0% basal, 100% maximal reference agonist; activation, % at 10 µM; 0.56% of 65,000 active;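 active means activation above the screen-wide mean activation plus 3 SD, cut at about 19% in these data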;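 further: 0% = DMSO wells and 100% = 5-CT at EC100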
HTR1E agonist: activates the human 5-HT1E serotonin receptor | P28566 | activation, % at 6 µM | CHO 5-HT1E Ga15 NFAT-bla reporter, FRET; 0% DMSO wells, 100% control agonist wells | AID 574 | 0.69% of 65,000 active;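 active means activation above a set limit, the screen-wide mean activation plus 3 SD, cut at about 8.5% in these data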;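 further: 100% = positive control agonist at 1 µM giving full maximal response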
S1P3 ag: agonists of human S1P3 receptor | 0.1% of 60,000 active | activation, % at 4.5 µM | S1P3 NFAT-BLA reporter cells, agonism, FRET ratio; relative to 1 µM S1P, basal subtracted | Q99500;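 active means activation above the screen-wide mean plus 3 SD, cut at about 4.5% in these data, passing the limit was not always enough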
Target sequence (Q99500 whole entry, looked up): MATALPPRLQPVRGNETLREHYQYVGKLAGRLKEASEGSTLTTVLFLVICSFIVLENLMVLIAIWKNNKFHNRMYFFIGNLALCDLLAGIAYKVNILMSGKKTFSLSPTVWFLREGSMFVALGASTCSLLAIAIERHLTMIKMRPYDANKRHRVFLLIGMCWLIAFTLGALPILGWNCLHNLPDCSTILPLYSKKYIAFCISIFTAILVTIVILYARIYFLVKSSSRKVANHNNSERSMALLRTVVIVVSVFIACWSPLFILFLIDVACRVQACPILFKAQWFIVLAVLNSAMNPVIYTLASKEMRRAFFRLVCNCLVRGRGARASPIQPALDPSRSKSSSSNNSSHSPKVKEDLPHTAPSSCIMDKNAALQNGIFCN
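Assay system: CHO cells stably expressing human S1P3, Gα16 and NFAT-β-lactamase reporter. Timing: overnight plating, 4 h compound 37 °C, 2 h substrate RT. Signal: β-lactamase FRET emission ratio 460/535 nm. Measure: percent activation versus median 1 µM S1P response, basal-subtracted, per plate. Repeats: primary screen single test, confirmation screen in triplicate.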
* = called active by the depositor. The list is not random: actives were taken first. Their share in the collection is about 3%.

How did Cc1c(CN2CCN(c3cccc(C(F)(F)F)c3)CC2)c(=O)n(-c2ccccc2)n1C do in these assays?
5HT1a antag: 1; S1P1 ag pot: 8; HTR1E antagonist: 2; HTR1A agonist: 1; HTR1E agonist: 60*; S1P3 ag: 0

Results for CC(C)n1c2ccccc2c2nc3ccccc3nc21 ?
5HT1a antag: 6; S1P1 ag pot: -38; HTR1E antagonist: 32*; HTR1A agonist: 5; HTR1E agonist: 0; S1P3 ag: 0

How did CCCC(c1nnnn1C1CCCCC1)N1CCN(c2ncccn2)CC1 (centres undefined) do in these assays?
5HT1a antag: 8; S1P1 ag pot: 0; HTR1E antagonist: 2; HTR1A agonist: 1; HTR1E agonist: 0; S1P3 ag: -1

Results for O=C(c1nc2n(n1)C(c1ccc(Cl)cc1)C=C(c1ccccc1)N2)N1CCOCC1 (centres undefined) ?
5HT1a antag: 28; HTR1E antagonist: 42*; HTR1A agonist: -2; HTR1E agonist: -1; S1P3 ag: 0

Results for Cn1c(C(=O)NCCCN2CCN(c3ccc(F)cc3)CC2)cc2c(=O)n(C)c3ccccc3c21 ?
5HT1a antag: 65*; S1P1 ag pot: -10; HTR1E antagonist: 2; HTR1A agonist: 14; HTR1E agonist: 1; S1P3 ag: -1

Results for COc1ccc(C(=O)COC(=O)CCN=C2NS(=O)(=O)c3ccccc32)cc1OC ?
5HT1a antag: 3; S1P1 ag pot: -12; HTR1E antagonist: 14; HTR1A agonist: 0; HTR1E agonist: 20*; S1P3 ag: -1

What do the screens show for `CCOC(=O)c1c(-c2ccc(C)o2)csc1NC(=O)CSc1nnc(C)s1`?
5HT1a antag: 56*; S1P1 ag pot: -36; HTR1E antagonist: 17; HTR1A agonist: 2; HTR1E agonist: 2; S1P3 ag: -1

Results for CNC(=O)CCC(=O)Nc1ccc(C(=O)OC)cc1 ?
5HT1a antag: 1; HTR1E antagonist: -6; HTR1A agonist: 0; HTR1E agonist: 0; S1P3 ag: 0

How did COc1ccc(-n2c(SCC(=O)Nc3ccccc3)nc3c(c2=O)SCC3)cc1 do in these assays?
5HT1a antag: 1; S1P1 ag pot: 16; HTR1E antagonist: -9; HTR1A agonist: 0; HTR1E agonist: 2; S1P3 ag: -1

How did C(=C\c1ccccc1)/CSc1nnc(-c2ccccn2)n1Cc1ccco1 do in these assays?
5HT1a antag: 52*; S1P1 ag pot: 43; HTR1E antagonist: 20; HTR1A agonist: 1; HTR1E agonist: -1; S1P3 ag: -1

Results for Cc1ccc(C)c2[nH]c(=O)c(CN(CC3CCCO3)C(=O)NC3CCCCC3)cc12 (centres undefined) ?
5HT1a antag: -6; S1P1 ag pot: -13; HTR1E antagonist: -18; HTR1A agonist: -3; HTR1E agonist: -1; S1P3 ag: 1

How did COC(=O)C1=C(Cn2cnc3ccccc32)NC(=O)NC1c1cc(C)ccc1C (centres undefined) do in these assays?
5HT1a antag: -5; HTR1E antagonist: 2; HTR1A agonist: 22*; HTR1E agonist: -1; S1P3 ag: -1

How did COc1ccc(C(=O)N2CCN(C(=O)c3cc(OC)c(OC)c(OC)c3)CC2)cc1 do in these assays?
5HT1a antag: -4; S1P1 ag pot: 4; HTR1E antagonist: -10; HTR1A agonist: 1; HTR1E agonist: 1; S1P3 ag: 0

How did CCOc1cc(-c2nnc(-c3ccco3)o2)cc(OCC)c1OCC do in these assays?
5HT1a antag: -8; S1P1 ag pot: -18; HTR1E antagonist: 4; HTR1A agonist: -2; HTR1E agonist: 1; S1P3 ag: -1

What do the screens show for `COc1cccc(-c2cn3nc(C)c(C)nc3n2)c1`?
5HT1a antag: -10; S1P1 ag pot: -3; HTR1E antagonist: -9; HTR1A agonist: -3; HTR1E agonist: 1; S1P3 ag: 0

What do the screens show for `COc1ccc(N2C(=O)CC(NCc3ccncc3)C2=O)cc1` (centres undefined)?
5HT1a antag: 1; HTR1E antagonist: 77*; HTR1A agonist: -1; HTR1E agonist: 0; S1P3 ag: 0

Results for Cc1ccccc1S(=O)(=O)Cc1ccc(C(=O)N2CC(C)CC(C)C2)o1 (centres undefined) ?
5HT1a antag: -1; S1P1 ag pot: -4; HTR1E antagonist: -2; HTR1A agonist: -1; HTR1E agonist: 1; S1P3 ag: 0

What do the screens show for `COCCCNC(=O)Cn1cc2c(n1)CCC(C)C2` (centres undefined)?
5HT1a antag: -1; S1P1 ag pot: -13; HTR1E antagonist: 4; HTR1A agonist: -3; HTR1E agonist: 1; S1P3 ag: 0

How did CCOc1cc(C(=O)CSc2nnc(CNc3ccc(Cl)cc3)o2)ccc1NC(=O)CC do in these assays?
5HT1a antag: 32; S1P1 ag pot: 12; HTR1E antagonist: 58*; HTR1A agonist: -2; HTR1E agonist: 4; S1P3 ag: -1

How did CCNc1nc(C)c2cc(Br)c(=O)n(CC)c2n1 do in these assays?
5HT1a antag: 42; S1P1 ag pot: -35; HTR1E antagonist: 58*; HTR1A agonist: -1; HTR1E agonist: -1; S1P3 ag: -2

Results for Cc1ccc(C)c(N2CCN(CCCNC(=O)Cn3cc4c(n3)CCCCC4)CC2)c1 ?
5HT1a antag: 25; S1P1 ag pot: -14; HTR1E antagonist: 10; HTR1A agonist: -3; HTR1E agonist: 1; S1P3 ag: -2

How did O=C(O)C1CCCN1S(=O)(=O)c1ccc2ccccc2c1 (centres undefined) do in these assays?
5HT1a antag: -3; HTR1E antagonist: -9; HTR1A agonist: -1; HTR1E agonist: 0

How did COc1ccc2ncn(-c3ccccc3)c2c1 do in these assays?
5HT1a antag: 23; S1P1 ag pot: 68*; HTR1E antagonist: 16; HTR1A agonist: -4; HTR1E agonist: -1; S1P3 ag: -2

What do the screens show for `CCCS(=O)(=O)N1CCCC(C(=O)NCCN(C)Cc2ccccc2)C1` (centres undefined)?
5HT1a antag: -4; S1P1 ag pot: -5; HTR1E antagonist: -10; HTR1A agonist: -2; HTR1E agonist: 1; S1P3 ag: 0

Results for O=S(=O)(c1ccc(S(=O)(=O)N(Cc2ccc(F)cc2)C2CCCC2)cc1)N1CCCC1 ?
5HT1a antag: 29; S1P1 ag pot: 16; HTR1E antagonist: 31*; HTR1A agonist: 1; HTR1E agonist: -1; S1P3 ag: -1

Results for CC(C)c1nc(N2CCOCC2)c(C#N)c2c1CCCC2 ?
5HT1a antag: -4; HTR1E antagonist: -10; HTR1A agonist: 2; HTR1E agonist: 0; S1P3 ag: 0

How did Cn1cc(/C=N/n2cnc3scc(-c4ccc(Cl)cc4)c3c2=O)c2ccccc21 do in these assays?
5HT1a antag: 71*; S1P1 ag pot: -17; HTR1E antagonist: 83*; HTR1A agonist: -5; HTR1E agonist: -1; S1P3 ag: -2

What do the screens show for `COC(=O)C(C)Sc1nc(-c2ccc(OC)cc2)nc2c1c(=O)n(C)c(=O)n2C` (centres undefined)?
5HT1a antag: 11; S1P1 ag pot: 7; HTR1E antagonist: 1; HTR1A agonist: -4; HTR1E agonist: 1; S1P3 ag: 0

Results for N#CC1=C(SCc2ccccc2)NC(=O)CC1c1ccco1 (centres undefined) ?
5HT1a antag: -5; S1P1 ag pot: 4; HTR1E antagonist: 7; HTR1A agonist: -1; HTR1E agonist: 0; S1P3 ag: -1
